Test results published in ChEMBL document CHEMBL1955778, “Design and synthesis of novel 7-aminoquinazoline derivatives: antitumor and anticonvulsant activities” (Bioorg Med Chem Lett, 2012).

Legend:
Mus musculus [1] = test: Anticonvulsant activity in mouse assessed as protection against pentylenetetrazol-induced seizure at 1 mmol/kg, ip administered 30 min prior to pentylenetetrazol-challenge measured after 60 mins relative to control; format: functional
CCRF-CEM = test: Growth inhibition of human CCRF-CEM cells at 10 uM relative to control; format: functional; settings: read-out: GI
Procedure, shortened: (§1)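 Each cell line in a 60-line human tumour panel exposed to one 10 μM concentration. Growth inhibition percentage computed as 100 minus the percentage activity relative to control.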

UACC-257 = test: Growth inhibition of human UACC257 cells at 10 uM relative to control; format: functional; settings: read-out: GI
Procedure, shortened: (§2)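 Single-dose screen across the 60-cell-line human tumor panel at 10 μM. Growth inhibition is reported as a percentage, taken as 100 minus the % growth relative to untreated control.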

Mus musculus [2] = test: Anticonvulsant activity in ip dosed mouse assessed as protection against pentylenetetrazol-induced seizure administered 30 min prior to pentylenetetrazol-challenge measured after 60 mins; format: functional
Procedure, shortened: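 Mice received several doses for quantification. ED50 taken as the dose protecting 50% of mice against pentylenetetrazol-induced seizures.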

NCI-H522 = test: Growth inhibition of human NCI-H522 cells at 10 uM relative to control; format: functional; settings: read-out: GI; procedure, shortened: as §1
ACHN = test: Growth inhibition of human ACHN cells at 10 uM relative to control; format: functional; settings: read-out: GI; procedure, shortened: as §1
U-251 = test: Growth inhibition of human U251 cells at 10 uM relative to control; format: functional; settings: read-out: GI; procedure, shortened: as §2
A549 = test: Growth inhibition of human A549 cells at 10 uM relative to control; format: functional; settings: read-out: GI; procedure, shortened: as §1
Mus musculus [3] = test: Anticonvulsant activity in mouse assessed as protection against strychnine-induced seizure at 1 mmol/kg, ip administered 30 min prior to strychnine-challenge measured after 60 mins relative to control; format: functional
SK-MEL-28 = test: Growth inhibition of human SK-MEL-28 cells at 10 uM relative to control; format: functional; settings: read-out: GI; procedure, shortened: as §1
[4] = Therapeutic index, ratio of LD50 for mouse to ED50 for pentylenetetrazol-induced seizure in mouse; format: organism-based; settings: in vivo, read-out: Ratio LD50/ED50
Procedure, shortened: (§3)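 In mice, LD50 is the dose causing 50% mortality. ED50 is the dose protecting 50% of mice against pentylenetetrazole-induced seizures. Therapeutic index = LD50/ED50.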

RPMI-8226 = test: Growth inhibition of human RPMI8226 cells at 10 uM relative to control; format: functional; settings: read-out: GI; procedure, shortened: as §1
MOLT-4 = test: Growth inhibition of human MOLT4 cells at 10 uM relative to control; format: functional; settings: read-out: GI; procedure, shortened: as §1
HL-60(TB) = test: Growth inhibition of human HL-60(TB) cells at 10 uM relative to control; format: functional; settings: read-out: GI
Procedure, shortened: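 Single-dose screen at 10 μM across the 60-cell-line tumour panel. Percent growth inhibition = 100 minus percent growth activity relative to untreated control.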

SNB-75 = test: Growth inhibition of human SNB75 cells at 10 uM relative to control; format: functional; settings: read-out: GI; procedure, shortened: as §2
Mus musculus [5] = organism: Mus musculus; test: Protective index, ratio of TD50 for mouse to ED50 for pentylenetetrazol-induced seizure in mouse; format: functional
Procedure, shortened: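 Mice. Index is TD50/ED50. TD50 is the dose causing minimal neurological toxicity in 50% of mice in the Chimney test. ED50 is the dose protecting 50% of mice against pentylenetetrazole-induced seizures. Both are estimated from testing at several doses.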

SF-295 = test: Growth inhibition of human SF295 cells at 10 uM relative to control; format: functional; settings: read-out: GI; procedure, shortened: as §1
[6] = Neurotoxicity in ip dosed mouse assessed as impaired motor coordination administered 30 mins prior to test by chimney test; format: toxicity, organism-based; settings: in vivo
Procedure, shortened: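 Mice, Chimney test. TD50 is the dose that produces minimal neurological toxicity (impaired motor coordination) in 50% of animals, estimated from testing at several doses.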

Mus musculus [7] = test: Anticonvulsant activity in mouse assessed as protection against maximal electroshock-induced seizure at 1 mmol/kg, ip administered 30 min prior to maximal electroshock-challenge measured after 60 mins relative to control; format: functional
MDA-MB-468 = test: Growth inhibition of human MDA-MB-468 cells at 10 uM relative to control; format: functional; settings: read-out: GI; procedure, shortened: as §1
Mus musculus [8] = test: Anticonvulsant activity in mouse assessed as protection against picrotoxin-induced seizure at 1 mmol/kg, ip administered 30 min prior to picrotoxin-challenge measured after 60 mins relative to control; format: functional
KM12 = test: Growth inhibition of human KM12 cells at 10 uM relative to control; format: functional; settings: read-out: GI; procedure, shortened: as §1
MDA-MB-231 = test: Growth inhibition of human MDA-MB-231 cells at 10 uM relative to control; format: functional; settings: read-out: GI; procedure, shortened: as §1
HT-29 = test: Growth inhibition of human HT-29 cells at 10 uM relative to control; format: functional; settings: read-out: GI; procedure, shortened: as §1
UACC-62 = test: Growth inhibition of human UACC62 cells at 10 uM relative to control; format: functional; settings: read-out: GI; procedure, shortened: as §2
MCF7 = test: Growth inhibition of human MCF7 cells at 10 uM relative to control; format: functional; settings: read-out: GI; procedure, shortened: as §1
MDA-MB-435 = test: Growth inhibition of human MDA-MB-435 cells at 10 uM relative to control; format: functional; settings: read-out: GI; procedure, shortened: as §1
UO-31 = test: Growth inhibition of human UO31 cells at 10 uM relative to control; format: functional; settings: read-out: GI; procedure, shortened: as §2
K562 = test: Growth inhibition of human K562 cells at 10 uM relative to control; format: functional; settings: read-out: GI; procedure, shortened: as §1
SR = test: Growth inhibition of human SR cells at 10 uM relative to control; format: functional; settings: read-out: GI; procedure, shortened: as §2
PC-3 = test: Growth inhibition of human PC3 cells at 10 uM relative to control; format: functional; settings: read-out: GI; procedure, shortened: as §1
HCT-15 = test: Growth inhibition of human HCT15 cells at 10 uM relative to control; format: functional; settings: read-out: GI; procedure, shortened: as §1
LOX IMVI = test: Growth inhibition of human LOXIMVI cells at 10 uM relative to control; format: functional; settings: read-out: GI; procedure, shortened: as §1
[9] = Toxicity in ip dose mouse assessed as mortality; format: organism-based; settings: in vivo; procedure, shortened: as §3
SK-OV-3 = test: Growth inhibition of human SKOV3 cells at 10 uM relative to control; format: functional; settings: read-out: GI; procedure, shortened: as §1
A498 = test: Growth inhibition of human A498 cells at 10 uM relative to control; format: functional; settings: read-out: GI; procedure, shortened: as §1
SNB-19 = test: Growth inhibition of human SNB19 cells at 10 uM relative to control; format: functional; settings: read-out: GI; procedure, shortened: as §2
NCI-H23 = test: Growth inhibition of human NCI-H23 cells at 10 uM relative to control; format: functional; settings: read-out: GI; procedure, shortened: as §1
[10] = Growth inhibition of human Hs 578T cells at 10 uM relative to control; format: functional; settings: read-out: GI; procedure, shortened: as §1
HCT-116 = test: Growth inhibition of human HCT116 cells at 10 uM relative to control; format: functional; settings: read-out: GI; procedure, shortened: as §1
OVCAR-8 = test: Growth inhibition of human OVCAR8 cells at 10 uM relative to control; format: functional; settings: read-out: GI; procedure, shortened: as §1
SF-539 = test: Growth inhibition of human SF539 cells at 10 uM relative to control; format: functional; settings: read-out: GI; procedure, shortened: as §1
NCI-H226 = test: Growth inhibition of human NCI-H226 cells at 10 uM relative to control; format: functional; settings: read-out: GI; procedure, shortened: as §1
HCC 2998 = test: Growth inhibition of human HCC2998 cells at 10 uM relative to control; format: functional; settings: read-out: GI; procedure, shortened: as §1
CAKI-1 = test: Growth inhibition of human CAKI-1 cells at 10 uM relative to control; format: functional; settings: read-out: GI; procedure, shortened: as §1
EKVX = test: Growth inhibition of human EKVX cells at 10 uM relative to control; format: functional; settings: read-out: GI; procedure, shortened: as §1

Q: Which results are given for Cc1ccccc1-n1c(C)nc2cc(N3C(=O)CSC3c3ccc(F)cc3)ccc2c1=O (centres undefined)?
A: Activity (Mus musculus [1]): 100%; inhibition of growth at 10 µM (CCRF-CEM): 13.2%; inhibition of growth at 10 µM (UACC-257): 9%; ED50 (Mus musculus [2]): 400 µmol/kg; inhibition of growth at 10 µM (NCI-H522): 18%; inhibition of growth at 10 µM (ACHN): 3%; inhibition of growth at 10 µM (U-251): 11%; inhibition of growth at 10 µM (A549): 2%; Activity (Mus musculus [3]): 0%; inhibition of growth at 10 µM (SK-MEL-28): 11%; selectivity ratio [4]: 2.55; inhibition of growth at 10 µM (RPMI-8226): 10%; inhibition of growth at 10 µM (MOLT-4): 28.9%; inhibition of growth at 10 µM (HL-60(TB)): 7%; inhibition of growth at 10 µM (SNB-75): 8.5%; Ratio TD50/ED50 (Mus musculus [5]): 1.4; inhibition of growth at 10 µM (SF-295): 7%; TD50 at 0.5 h [6]: 560 µmol/kg; Activity (Mus musculus [7]): 100%; inhibition of growth at 10 µM (MDA-MB-468): 2.5%; Activity (Mus musculus [8]): 75%; inhibition of growth at 10 µM (KM12): 4%; inhibition of growth at 10 µM (MDA-MB-231): 8%; inhibition of growth at 10 µM (HT-29): 3%; inhibition of growth at 10 µM (UACC-62): 14%; inhibition of growth at 10 µM (MCF7): 9%; inhibition of growth at 10 µM (MDA-MB-435): 9.7%; inhibition of growth at 10 µM (UO-31): 11.7%; inhibition of growth at 10 µM (K562): 10%; inhibition of growth at 10 µM (SR): 4%; inhibition of growth at 10 µM (PC-3): 12.2%; inhibition of growth at 10 µM (HCT-15): 5%; inhibition of growth at 10 µM (LOX IMVI): 5%; LD50 [9]: 1020 µmol/kg; inhibition of growth at 10 µM (SK-OV-3): 3%

Q: Which results are given for Cc1ccccc1-n1c(C)nc2cc(NS(=O)(=O)c3ccccc3)ccc2c1=O?
A: inhibition of growth at 10 µM (CCRF-CEM): 13%; inhibition of growth at 10 µM (NCI-H522): 2.2%; inhibition of growth at 10 µM (U-251): 4%; inhibition of growth at 10 µM (A498): 8%; inhibition of growth at 10 µM (A549): 5%; inhibition of growth at 10 µM (SNB-19): 4%; inhibition of growth at 10 µM (NCI-H23): 5.2%; inhibition of growth at 10 µM [10]: 3.2%; inhibition of growth at 10 µM (SK-MEL-28): 2.4%; inhibition of growth at 10 µM (RPMI-8226): 12%; inhibition of growth at 10 µM (MOLT-4): 12.2%; inhibition of growth at 10 µM (HL-60(TB)): 4%; inhibition of growth at 10 µM (SNB-75): 14.8%; inhibition of growth at 10 µM (HCT-116): 4%; inhibition of growth at 10 µM (OVCAR-8): 5.4%; inhibition of growth at 10 µM (SF-295): 9%; inhibition of growth at 10 µM (HT-29): 3%; inhibition of growth at 10 µM (SF-539): 4%; inhibition of growth at 10 µM (NCI-H226): 2.5%; inhibition of growth at 10 µM (HCC 2998): 4%; inhibition of growth at 10 µM (UACC-62): 9%; inhibition of growth at 10 µM (UO-31): 13.6%; inhibition of growth at 10 µM (K562): 10%; inhibition of growth at 10 µM (PC-3): 8%; inhibition of growth at 10 µM (CAKI-1): 4%; inhibition of growth at 10 µM (EKVX): 14.3%

Q: Which results are given for Cc1ccccc1-n1c(C)nc2cc(-n3c(C)nc4ccc(Cl)cc4c3=O)ccc2c1=O?
A: Activity (Mus musculus [1]): 33%; Activity (Mus musculus [3]): 0%; Activity (Mus musculus [7]): 50%
